VIM-2 inhibitor: VIM-2 metallo-beta-lactamase inhibitors, primary screen, biochemical, epi-absorbance readout, Pseudomonas aeruginosa enzyme. actives 0.89% (n = 290,000). inhibition, % at 5.6 µM. purified VIM-2, nitrocefin hydrolysis, epi-absorbance fluorescence;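 active means inhibition above the mean of all tested compounds plus 3 SD, cutoff set per screening run, cut at about 7.5% in these data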;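 further: red hydrolysis product quenches plate fluorescence so inhibitors raise well fluorescence; 0% = enzyme with DMSO and 100% = DMSO without enzyme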
DNA FID counter-1: compounds displacing fluorescent DNA intercalator, primary screen, artefact control for HCV NS3 helicase inhibitor project, biochemical, FID fluorescence; inhibition, % at 7.9 µM; DNA fluorescent intercalator displacement; AID 1845, 2009; actives 0.17% (n = 290,000);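 further: 0% = vehicle and 100% = reference compound; higher means more ethidium bromide displaced from hairpin DNA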
IMP-1 inh: IMP-1 metallo-beta-lactamase inhibitors, primary screen, biochemical, epi-absorbance readout, Pseudomonas aeruginosa enzyme; metallo-beta-lactamase IMP-1 (Pseudomonas aeruginosa); purified IMP-1, nitrocefin hydrolysis, epi-absorbance fluorescence; inhibition, % at 5.6 µM; actives 0.45% (n = 290,000); AID 1556, 2009;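 active means inhibition above the mean plus 3 SD of all compounds in the same screening run, cut at about 4.5% in these data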;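 further: 0% = IMP-1 with DMSO and 100% = DMSO wells lacking enzyme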
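System – purified recombinant IMP-1 beta-lactamase · Input – IMP-1 dispensed at 0.2 nM · Timing – 15 min preincubation plus 25 min reaction at 25 °C · Signal – Epi-absorbance fluorescence, 480 nm excitation, 530 nm emission · Measure – percent IMP-1 inhibition derived from blank-referenced optical density · Controls – Enzyme-plus-DMSO low control, enzyme-free DMSO high control · Replication – singlicate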
SUMO HTRF inh: inhibitors of in vitro SUMOylation cascade, primary screen, biochemical, HTRF, uHTS. SUMO-conjugating enzyme UBC9 (Homo sapiens), P63279. HTRF SUMOylation assay, SAE1/SAE2 + UBC9. inhibition, % at 35 µM. actives 0.36% (n = 290,000). AID 2006, 2009; in the data active means inhibition above about 50%, passing the limit was not always enough
Target sequence (P63279 whole entry, looked up): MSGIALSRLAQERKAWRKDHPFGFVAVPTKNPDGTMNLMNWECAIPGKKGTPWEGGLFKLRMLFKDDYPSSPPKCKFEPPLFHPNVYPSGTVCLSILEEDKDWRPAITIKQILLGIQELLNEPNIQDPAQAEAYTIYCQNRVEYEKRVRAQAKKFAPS
HCV NS3 hel inh: inhibitors of HCV NS3 helicase, primary screen, biochemical, Cy5 molecular beacon fluorescence; Hepatitis C virus NS3 helicase; NS3 helicase DNA unwinding; inhibition, % at 10.9 µM; actives 0.56% (n = 290,000); AID 1800, 2009;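 active means inhibition above the mean of all tested compounds plus 3 SD, set per campaign, cut at about 35% in these data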;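 further: 0% = DMSO wells and 100% = thioflavine S control wells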
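test system = hepatitis C virus NS3 helicase domain fragment enzyme | reagent = annealed dual-labelled DNA beacon duplex, ATP-started | times = 1 h at 25 °C | detection = Cy5 fluorescence, 0 and 60 min reads | read-out basis = percent inhibition from t60/t0 fluorescence ratio | control set = DMSO and thioflavine S | replication = one well per compound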
NS3 hel confirm: HCV NS3 helicase inhibitors, retest, confirmation, biochemical, Cy5 molecular beacon fluorescence, triplicate. shares compounds with HCV NS3 hel inh. actives 31% (n = 1,600). inhibition, % at 10.9 µM. NS3 helicase DNA unwinding;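 active means inhibition above the mean of all tested compounds plus 3 SD, cutoff set per campaign, cut at about 36% in these data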
DNA FID counter-2: compounds displacing fluorescent DNA intercalator, artefact control for HCV NS3 helicase inhibitor project, biochemical, FID fluorescence, triplicate; shares compounds with HCV NS3 hel inh; DNA fluorescent intercalator displacement; inhibition, % at 7.9 µM; actives 4% (n = 1,600); AID 1945, 2009;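 further: 0% = vehicle and 100% = reference compound; higher means more displacement of ethidium bromide from the DNA hairpin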
FID counter DR: compounds displacing fluorescent intercalator from DNA, dose response, counter-screen for HCV NS3 helicase inhibitor project, biochemical, fluorescence. AID 2172, 2009. IC50, µM. fluorescent intercalator displacement from DNA. 120 tested, under 10 active. shares compounds with HCV NS3 hel inh; call rule not given here
An asterisk follows results filed as active; · = no result given. In the library only some 2.1% were active in any assay of this set; here they are far more common. Unless noted, no stated cut-off is given here; in the data, active means inhibition above about 37%; inactive means the rest.

SMILES	VIM-2 inhibitor	DNA FID counter-1	IMP-1 inh	SUMO HTRF inh	HCV NS3 hel inh	NS3 hel confirm	DNA FID counter-2	others
Cc1[nH]c(C)c(S(=O)(=O)N(Cc2ccccc2)C(C)(C)C)c1C(=O)N1CCCC1	1	-27	2	8	38*	-10	-33
COc1ccc(N2CCN(C(=O)CN(c3ccccc3)S(=O)(=O)c3ccc(OC)cc3)CC2)cc1	-2	-8	-4	-9	40*	-15	-26
COc1cc(/C=C2\C(=O)ON=C2c2ccccc2)cc(Br)c1O	-4	-7	-4	-5	38*	32	1
COc1cccc(C(=O)N/N=C/c2ccc(OC)c(COc3ccccc3C(N)=O)c2)c1	-3	-31	-2	2	43*	-12	-41
CN(C)c1ccc(/C=N/NC(=O)C(O)(c2ccccc2)c2ccccc2)o1	-3	-23	-2	-7	65*	-31	-31
O=C(c1ccco1)N1CCN(c2ccc([N+](=O)[O-])cn2)CC1	-1	-2	0	16	5	·	·
Cc1cc(-c2ccccc2)c2ccc(NC(=O)C(C)(C)C)nc2n1	-2	-32	-4	14	-5	·	·
CCOC(=O)c1cc2c(ccn2C)n1CC(=O)N(Cc1ccccc1)c1ccc(F)cc1	-2	-30	-2	-6	13	·	·
COc1cc(/C=C2/C(=O)NN(c3ccc(C)c(Cl)c3)C2=O)cc([N+](=O)[O-])c1O	-7	27	-6	-10	37*	68*	-2
O=C(N/N=C/c1ccc[nH]1)c1cc2ccccc2cc1O	-1	-3	-1	-7	41*	-14	5
O=C(O)CN1C(=O)/C(=C/c2cccc(Cl)c2)Oc2ccccc21	-2	-9	-2	29	54*	59*	-14
Cc1ccc(-c2cc(C(=O)O)c3cc(Br)ccc3n2)o1	4	-18	1	7	38*	79*	8
CCCCn1c(N)c(N(CCC(C)C)C(=O)c2cc(-c3ccco3)nc3ccccc23)c(=O)[nH]c1=O	-2	-46	0	14	41*	9	3
C=CCSc1nnc(-c2cc3c(C(F)(F)F)nn(C)c3s2)n1C	0	-18	-1	-13	-1	·	·
COc1ccc(OC)c(-c2nc3cc4ccccc4cc3nc2-c2ccccc2)c1	-2	6	0	0	5	·	·
Cc1ccc(-n2nc(-c3ccco3)cc2C(=O)O)c(C)c1	-2	-29	0	38	47*	26	-5
C[C@H](NC(=O)C1CC(=O)N(c2ccc3c(c2)OCO3)C1)C(=O)NC1CCCCC1 (stereo not given in full)	0	-16	-2	3	6	·	·
COc1ccc(CN(C(=O)Cc2c[nH]c3ccccc23)C(C(=O)NC2CCCCC2)c2ccc(C)o2)cc1 (stereo not given)	-2	89*	49*	-14	65*	11	-22
CC(/C=C1\SC(=S)N(NC(=O)c2ccc(C)cc2)C1=O)=C\c1ccccc1	-3	3	-2	1	9	·	·
COc1cc(C2C(C(=O)c3cccs3)=C(O)C(=O)N2c2cc(C)on2)ccc1O (stereo not given)	5	11	1	22	45*	-3	37*
S=c1[nH]nc(C2CCCCC2)n1/N=C/c1ccccc1Br	-2	-30	-3	1	0	·	·
CCOC(=O)c1c(S(=O)(=O)NCCc2ccccc2)c(C)n(C)c1C	-1	-32	-2	-4	9	·	·
Cc1ccc(S(=O)(=O)NCCCCCC(=O)NCCc2ccccc2)cc1	-3	-26	-6	-3	43*	-11	-28
Cc1nn(CC(=O)Nc2ccc(N3CCOCC3)cc2)c(C)c1Cl	-5	-23	-3	6	4	·	·
COc1ccc(-n2nc3ccc(N)cc3n2)cc1Cl	0	0	-2	49	37*	-5	23
SMILES	VIM-2 inhibitor	DNA FID counter-1	IMP-1 inh	SUMO HTRF inh	HCV NS3 hel inh	NS3 hel confirm	DNA FID counter-2	others
Cc1cc(Cl)ccc1C(=O)C1CCCN(C(=O)c2ccc3ncccc3c2)C1 (stereo not given)	-1	-26	-4	-1	-3	·	·
Cc1ccc(N2C(=O)C3C4C=CC(CC4)C3C2=O)c([N+](=O)[O-])c1 (stereo not given)	0	-3	-3	14	13	·	·
O=C(COC(=O)/C=C/c1ccc([N+](=O)[O-])cc1)NCC1CCCO1 (stereo not given)	-1	2	0	6	-9	·	·
COc1ccc(C2=NN(C(C#N)c3ccc(OC)cc3)C(c3ccccc3)C2)cc1 (stereo not given)	-1	0	-3	-9	9	·	·
Cc1cc(-c2csc(NC(=O)c3ccc(=O)[nH]c3)n2)c(C)n1Cc1ccccc1	-5	-21	-3	59	74*	21	4
Cc1ccc(C(=O)CC2(O)C(=O)N(C)c3ccccc32)s1 (stereo not given)	-7	-2	-5	8	-5	·	·
O=c1ccc2cc(S(=O)(=O)N3CCN(c4ccccc4F)CC3)ccc2o1	-2	-19	-4	-16	2	·	·
C/C=C/COC(=O)c1[nH]c2c(c1C)C(=O)CC(c1ccco1)C2 (stereo not given)	-4	-16	-4	27	30	·	·
O=C(CSc1nc2ccccc2s1)NNC(=S)Nc1ccc(Br)cc1	-5	-40	-5	-168	6	·	·
COc1cc(COCC(O)CN2CCN(CCN3C(=O)c4cccc5cccc(c45)C3=O)CC2)cc(OC)c1OC (stereo not given)	6	7	-4	-5	-16	·	·
Cc1cccc(NC(=O)CN2C(=O)N/C(=C\c3cccn3-c3cccc(C(=O)O)c3)C2=O)c1	-2	-36	-3	6	37*	36	-32
CCOC(=O)c1[nH]ncc1CN1CCc2ccc(NC(=O)C3CCCO3)cc2C1 (stereo not given)	-1	-9	-3	2	1	·	·
CCN(CC)CC(O)c1cccn1-c1ccc(CNC(=O)NC(C)C)cc1 (stereo not given)	-1	3	-2	16	39*	-16	0

Assay outcomes from PubChem.
